Here are results for eight compounds from ChEMBL document CHEMBL1124779, “Synthesis and antitumor activity of 1-[[(dialkylamino)alkyl]amino]-4-methyl-5H-pyrido[4,3-b]benzo[e]- and -benzo[g])indoles. A new class of antineoplastic agents” (1990).

The nature of assay [1]: Cytotoxicity in the multiple tumor disk diffusion soft agar assay at the dose of 15 ug/disk against solid tumor C38. Type of assay: functional, Mus musculus. The method, boiled down:
(§1)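 Soft agar disk diffusion: bottom layer 0.8% noble agar, top layer 0.47% noble agar, both in 1:1 CMRL-Fischer medium with 11% horse serum. Top layer seeded with 5×10^3 L1210 cells or 10^6 solid tumor cells (C38, PO3). Drug applied on a dried 6-mm filter-paper disk. Incubation 7-11 days. Inhibition zone measured by inverted microscope, in units (1 unit = 30 μm).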

The test system of assay [2] is L1210. As to the kind of experiment: Cytotoxicity in the multiple tumor disk diffusion soft agar assay at the dose of 15 ug/disk against leukemia L1210. Type of assay: functional, Mus musculus. The method, boiled down: as §1
The nature of assay [3]: Tested for the change in body weight between day 1 and 7 for murine solid tumor model 3LL early stage that is subcutaneously implanted by the intravenous treatment at the dose of 20 mg/kg in 1-4 schedule. Type of assay: functional, Mus musculus.
For assay [4], the system named is Mus musculus. In words: In vivo total number of survivors was determined against L1210 Leukemia cells out of 8 mouse at 50 day. Type of assay: functional, Leukemia cell. The method, boiled down:
(§2)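 B6D2 F1 mice, at least five per group, were inoculated ip on day 0 with 10^5 viable L1210 cells (25 mL/kg). Compounds were dissolved in distilled water and given ip (25 mL/kg) on days 1–4. Deaths were checked daily, with necropsy to separate tumor from toxic death. T/C×100 was median survival of treated over controls. Mice surviving over 50 days counted as cured and were excluded from the median.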

The species entered for assay [5] is Mus musculus. As to the kind of experiment: (§3) In vitro cytotoxicity was determined against P388 leukemia cells. Type of assay: functional. Conditions: read-out: ID50 (the source's name). The method, boiled down: (§4)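 P388 cells in exponential growth, RPMI 1640 with 2 mM glutamine, 10 μM 2-mercaptoethanol and 10% FCS, 5% CO2, 37 °C. Cells at 10^5 cells/mL. Drugs in distilled water added on day 0. Cells counted by Coulter counter after 96 h. ID50 (μg/mL, 50% inhibition of proliferation) estimated by regression of concentration/response data.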

Assay [6] in a line: Tested for mean number of metastases in treated/control animals x 100 (% T/C) for murine solid tumor model 3LL early stage that is intramuscularly implanted by the intravenous treatment at the dose of 20 mg/kg in 1-4 schedule. Conditions: Mus musculus.
The subject of assay [7] is P388. As to the kind of experiment: In vivo T/C (survival time treated/survival time control x 100) was determined against P388 leukemia cells at 20 mg/Kg. It counts as functional, Mus musculus. The method, boiled down:
(§5)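 B6D2 F1 mice, at least five per group, were inoculated ip on day 0 with 10^6 viable P388 cells (25 mL/kg). Compounds were dissolved in distilled water and given ip (25 mL/kg) daily on days 1–4. Mortality was checked daily, with necropsy of dead animals. T/C×100 was median survival, treated versus control. Survivors beyond 50 days counted as cured and were excluded from the median.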

Assay [8] can be described thus: Cytotoxicity in the multiple tumor disk diffusion soft agar assay at the dose of 15 ug/disk against solid tumor PO3. It counts as functional, Mus musculus. The procedure, abridged: as §1
The test system of assay [9] is Mus musculus. In words: In vivo total number of survivors was determined against P388 leukemia cells out of 5 mouse at 50 day. Type of assay: functional. The method, boiled down: as §5
The subject of assay [10] is P388. As to the kind of experiment: In vivo T/C (survival time treated/survival time control x 100) was determined against P388 leukemia cells at 10 mg/Kg. Type of assay: functional, Mus musculus. The method, boiled down: as §5
Assay [11] has as its system L1210. As to the kind of experiment: Tested for cytotoxicity in the multiple tumor disk diffusion soft agar assay at the dose of 15 ug/disk against leukemia L1210; range is 420-490. Type of assay: functional, Mus musculus. The method, boiled down:
as §1

Assay [12] relates to P388. The assay is described as §3. Type of assay: functional. Conditions: Mus musculus, read-out: ID50 (the source's name). The method, boiled down:
as §4

A short description of assay [13]: Tested for cytotoxicity in the multiple tumor disk diffusion soft agar assay at the dose of 15 ug/disk against solid tumor C38; range is 550-600. Type of assay: functional, Mus musculus. The procedure, abridged:
as §1

For assay [14], the system named is P388. As to the kind of experiment: In vivo T/C (survival time treated/survival time control x 100) was determined against P388 leukemia cells at 2.5 mg/Kg. Type of assay: functional, Mus musculus. The method, boiled down:
as §5

The subject of assay [15] is P388. In words: In vivo T/C (survival time treated/survival time control x 100) was determined against P388 leukemia cells at 5.0 mg/Kg. It counts as functional, Mus musculus. The method, boiled down: as §5
Assay [16] has as its system L1210. As to the kind of experiment: Tested for cytotoxicity in the multiple tumor disk diffusion soft agar assay at the dose of 15 ug/disk against leukemia L1210; range is 450-650. It counts as functional, Mus musculus. The procedure, abridged: as §1
Assay [17] has as its system L1210. As to the kind of experiment: In vivo T/C (survival time treated/survival time control x 100) was determined against L1210 leukemia cells at 10 mg/Kg. Type of assay: functional, Mus musculus. The procedure, abridged: as §2
Assay [18] in a line: Tested for cytotoxicity in the multiple tumor disk diffusion soft agar assay at the dose of 15 ug/disk against solid tumor C38. Type of assay: functional, Mus musculus. The procedure, abridged:
as §1

The test system of assay [19] is L1210. In words: Tested for cytotoxicity in the multiple tumor disk diffusion soft agar assay at the dose of 15 ug/disk against leukemia L1210. It counts as functional, Mus musculus. The procedure, abridged: as §1
Assay [20] is described as follows: Tested for the change in body weight between day1 and 7 for murine solid tumor model MA 16/C early stage that is subcutaneously implanted by the intravenous treatment. Type of assay: functional, Mus musculus. The procedure, abridged: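 Mice given sc 1 mm³ tumor fragment: C26 in CD2F1 mice, MA 16/C in C3H mice (tumors passaged in strain of origin), 10 per group. Drug given iv days 1–4 at 10 mL/kg. Animals weighed daily and watched for toxicity. Body-weight change taken from day 1 to day 7. Killed day 14 (C26) or 15 (MA 16/C).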

Assay [21] in a line: Tested for the change in body weight between day 1 and 7 for murine solid tumor model C26 early stage that is subcutaneously implanted by the intravenous treatment at the dose of 10 mg/kg in 1-4 schedule. It counts as functional, Mus musculus. The method, boiled down: (§6)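 sc implant of 1 mm³ tumor fragment. MA 16/C in C3H mice, B16 in C57BL/6 mice, C26 in CD2F1 mice; 10 per group. iv dosing on days 1-4 at 10 mL/kg. Mice weighed daily. Killed day 14 (C26) or day 15 (MA 16/C, B16) and tumors weighed. T/C×100 from median tumor weight, treated vs control. Body weight change taken from day 1 to 7.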

A short description of assay [22]: Tested for the change in body weight between day 1 and 14 for murine solid tumor model 3LL advanced stage that is intramuscularly implanted by the intravenous treatment at the dose of 10 mg/kg in 7-10 schedule. Conditions: Mus musculus.
The nature of assay [23]: Tested for the change in body weight between day 1 and 7 for murine solid tumor model B16 early stage that is subcutaneously implanted by the intravenous treatment at the dose of 10 mg/kg in 1-4 schedule. It counts as functional. The conditions noted are these: Mus musculus, dose 5 mg/kg, in the assay text read “5 mg/kg” for “10 mg/kg”. The method, boiled down:
as §6

Assay [24] can be described thus: Tested for medium tumor weight of treated /control animals x 100 (% T/C) for murine solid tumor model B16 early stage that is subcutaneously implanted by the intravenous treatment at the dose of 5 mg/kg in 1-4 schedule. It counts as functional, Mus musculus. The procedure, abridged: as §6
Assay [25] is described as follows: Tested for medium tumor weight of treated /control animals x 100 (% T/C) for murine solid tumor model MA 16/C early stage that is subcutaneously implanted by the intravenous treatment at the dose of 10 mg/kg in 1-4 schedule. It counts as functional, Mus musculus. The procedure, abridged:
as §6

The nature of assay [26]: Tested for the change in body weight between day 1 and 7 for murine solid tumor model 3LL early stage that is subcutaneously implanted by the intravenous treatment at the dose of 5 mg/kg in 1-4 schedule. It counts as functional, Mus musculus.
Assay [27] in a line: Tested for medium tumor weight of treated /control animals x 100 (% T/C) for murine solid tumor model C26 early stage that is subcutaneously implanted by the intravenous treatment at the dose of 10 mg/kg in 1-4 schedule. It counts as functional, Mus musculus. The method, boiled down: as §6
Assay [28] is described as follows: Tested for medium tumor weight of treated /control animals x 100 (% T/C) for murine solid tumor model 3LL early stage that is subcutaneously implanted by the intravenous treatment at the dose of 10 mg/kg in 1-4 schedule. It counts as functional, Mus musculus.
Assay [29] can be described thus: Tested for mean number of metastases of treated /control animals x 100 (% T/C) for murine solid tumor model 3LL advanced stage that is intramuscularly implanted by the intravenous treatment at the dose of 10 mg/kg in 7-10 schedule. The conditions noted are these: Mus musculus.

The structures appear in SMILES notation. Values after ≈ are worked out from the molar mass of the structure shown.

Take `Cc1c[nH]c(NCC(C)CN(C)C)c2c3c(ccc4cc(O)ccc43)nc1-2` (centres undefined): the Cytotoxicity worked out at 675 U in assay [1], 300 U in the assay on L1210 [2] and 850 U in assay [8]. Besides, the Change in weight in [3] was -1.7 g. In addition, the Survivors in the assay with Mus musculus [4] turned out to be 2; with Mus musculus [9], 3. Besides, in the assay listed under Mus musculus [5], the IC50 was 0.1 µg/mL (≈ 0.276 µM). In [6], this compound registered a T/C of 0%. Also, the “T/C x100” value with P388 [7] was 213.

Turning to `Cc1c[nH]c(NCCCN(C)C)c2c3ccc4ccccc4c3nc1-2`, the Cytotoxicity in the assay on L1210 [2] is reported as 500 U; in the assay with L1210 [11], 420 U; in assay [8] it was 310 U; in assay [13] it was 550 U. In the assay with P388 [10], the “T/C x100” value came to 115. Also, in the assay on P388 [12], the IC50 is 0.375 µg/mL (≈ 1.13 µM).

`Cc1c[nH]c(NCCCN(C)C)c2c3cc(O)ccc3nc1-2`: the “T/C x100” value in the assay on P388 [14] came out at 130.

As to `COc1cccc2c1ccc1c2[nH]c2c(C)cnc(NCCCN(C)C)c21`, the Cytotoxicity is recorded as 280 U in the assay on L1210 [2] and 225 U in [8]. Moreover, the IC50 with P388 [12] turned out to be 0.15 µg/mL (≈ 0.414 µM). In addition, the “T/C x100” value with P388 [7] is on record as 121.

On to `Cc1cnc(NCCCN(C)C)c2c3cc(O)ccc3n(C)c12`, for which the “T/C x100” value in the assay on P388 [15] turned out to be 128.

As to `CCN(CC)CCCNc1ncc(C)c2[nH]c3ccc4cc(O)ccc4c3c12`, the Cytotoxicity in assay [1] came out at 625 U; in the assay on L1210 [2] it was 475 U; in the assay with L1210 [16] it was 450 U; in [8], 900 U. For the same compound, the “T/C x100” value in the assay with P388 [10] is listed as 215; in the assay with L1210 [17], 149. For the same compound, the IC50 in the assay on P388 [12] is 0.05 µg/mL (≈ 0.133 µM).

`Cc1cnc(NCCCN(C)C)c2c1[nH]c1ccc3ccccc3c12`: the Cytotoxicity was determined as 675 U in [18] and 550 U with L1210 [19]. Moreover, the IC50 in the assay with P388 [12] came out at 0.1 µg/mL (≈ 0.301 µM).

With `Cc1cnc(NCCCN(C)C)c2c1[nH]c1ccc3cc(O)ccc3c12` [INTOPLICINE], the Cytotoxicity in the assay with L1210 [2] stood at 375 U; in assay [18], 700 U; in assay [8] it was 850 U. In addition, the Change in weight is recorded as -1.7 g in assay [20]; -1.9 g in assay [21]; -2.8 g in assay [22]; -1.1 g in assay [23]; -2.1 g in assay [26]. For the same compound, the “T/C x100” value worked out at 270 in the assay with P388 [10], 182 in the assay on P388 [15] and 143 with L1210 [17]. Besides, the T/C is given as 28% in assay [24]; 2% in [25]; 0% in assay [27]; 0% in assay [28]; 34% in [29]. In the assay with Mus musculus [4], this compound gave a Survivors of 5. Besides, in the assay with P388 [12], the IC50 was determined as 0.025 µg/mL (≈ 0.0717 µM).
